The term Ki denotes a measure of affinity in units of concentration, obtained from inhibition or displacement.

The target of one test is T1, Adenosine receptor A1 (Bos taurus, UniProt P28190).
T1 sequence (P28190 whole entry): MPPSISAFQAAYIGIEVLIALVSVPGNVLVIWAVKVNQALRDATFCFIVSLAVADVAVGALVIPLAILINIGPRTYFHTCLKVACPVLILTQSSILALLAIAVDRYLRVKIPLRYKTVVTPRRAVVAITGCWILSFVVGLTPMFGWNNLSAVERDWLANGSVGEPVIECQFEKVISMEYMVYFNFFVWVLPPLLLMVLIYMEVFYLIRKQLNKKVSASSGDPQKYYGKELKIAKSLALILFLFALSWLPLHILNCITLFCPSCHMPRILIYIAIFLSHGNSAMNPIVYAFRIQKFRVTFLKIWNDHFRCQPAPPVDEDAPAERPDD
Put plainly: Displacement of [3H]CHA from Adenosine A1 receptor in bovine cortical membranes. Format: cell membranes. The essentials: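 Compounds were dissolved in DMSO (≤2% in assay) and tested at six or more concentrations. n = 4 independent experiments in triplicate. Ki and IC50 ± SEM came from iterative curve fitting. Protein was measured with BSA as standard after NaOH (0.75 N) solubilization.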
For orientation: Loss of bound radioactivity is the signal in a displacement assay; it reports binding, not function.
As for `CC(=O)CNc1nc(-c2ccccc2)nc2nc(C(C)C)cn12`, affinity was put at a Ki of 2360 nM.
Consider `Cc1cn2c(NC34C[C@H]5C[C@@H](C3)C[C@@H](C4)C5)nc(-c3ccccc3)nc2n1`, for which the affinity corresponds to a Ki of 511 nM.
On to `CC(=O)CNc1nc(-c2ccccc2)nc2nc(C)cn12`, for which affinity was put at a Ki of 12 nM.
`Cc1cn2c(NC(=O)c3ccccc3)nc(-c3ccccc3)nc2n1` returned a Ki of 27.2 nM.
In turn, `CC(=O)Nc1nc(-c2ccccc2)nc2nc(-c3ccccc3)cn12` showed a Ki of 23 nM.
Consider `CC(=O)CNc1nc(-c2ccccc2)nc2nc(-c3ccccc3)cn12`, for which the Ki is greater than 10000 nM.
The compound `Cc1cn2c(NCC3CCCCC3)nc(-c3ccccc3)nc2n1` showed a Ki of 231 nM.
Still for that read-out and setting: with `Cc1cn2c(NC3CCCC3)nc(-c3ccccc3)nc2n1` the figure was 41 nM; with `Cc1cn2c(NCc3ccccc3)nc(-c3ccccc3)nc2n1`, 3900 nM.
`CC(C)c1cn2c(NC(=O)C3CCCC3)nc(-c3ccccc3)nc2n1` had a Ki of 5.8 nM.
For the compound `O=C(Nc1nc(-c2ccccc2)nc2nc(-c3ccccc3)cn12)C1CCCC1`, the Ki is 17 nM.
In the case of `Cc1cn2c(NC(=O)C3CCCCC3)nc(-c3ccccc3)nc2n1`, the Ki was 116 nM.
Same read-out and setting: with `Cc1cn2c(NC(=O)C3CCCC3)nc(-c3ccccc3)nc2n1` the figure was 4.4 nM; with `CCc1cn2c(NCC(C)=O)nc(-c3ccccc3)nc2n1`, greater than 10000 nM; with `CCC(=O)CNc1nc(-c2ccccc2)nc2nc(C)cn12`, greater than 10000 nM.
Still for that read-out and setting: in the case of `CCc1cn2c(NC(=O)C3CCCC3)nc(-c3ccccc3)nc2n1` it was 3.3 nM; in that of `Cc1cn2c(N)nc(-c3ccccc3)nc2n1`, 332 nM; in that of `CC(=O)Nc1nc(-c2ccccc2)nc2nc(C)cn12`, 855 nM.

In another test the target is Adenosine receptor A2a (Bos taurus). Put plainly: Displacement of [3H]- CGS-21680 from Adenosine A2a receptor in bovine striatal membranes.
For `Cc1cn2c(NC34C[C@H]5C[C@@H](C3)C[C@@H](C4)C5)nc(-c3ccccc3)nc2n1`, the Ki is greater than 10000 nM.
The compound `CC(=O)CNc1nc(-c2ccccc2)nc2nc(C)cn12` registered a Ki greater than 10000 nM.
Still for that read-out and setting: with `CC(=O)Nc1nc(-c2ccccc2)nc2nc(-c3ccccc3)cn12` the figure was 3200 nM; with `Cc1cn2c(NC3CCCC3)nc(-c3ccccc3)nc2n1`, 4100 nM; with `CC(C)c1cn2c(NC(=O)C3CCCC3)nc(-c3ccccc3)nc2n1`, greater than 10000 nM.
Still for that read-out and setting: with `O=C(Nc1nc(-c2ccccc2)nc2nc(-c3ccccc3)cn12)C1CCCC1` the figure was 2500 nM; with `CCC(=O)CNc1nc(-c2ccccc2)nc2nc(C)cn12`, greater than 10000 nM.
`CC(=O)Nc1nc(-c2ccccc2)nc2nc(C)cn12` yielded a Ki greater than 10000 nM.

Source of the values: ChEMBL document CHEMBL1135595, “Design, synthesis and biological evaluation of novel N-alkyl- and N-acyl-(7-substituted-2-phenylimidazo[1,2-a][1,3,5]triazin-4-yl)amines (ITAs) as novel A(1) adenosine receptor antagonists” (J Med Chem, 2002).
